From ChEMBL document CHEMBL4052615, “Discovery of 4-amino-3-arylsulfoquinolines, a novel non-acetylenic chemotype of metabotropic glutamate 5 (mGlu5) receptor negative allosteric modulators” (Eur J Med Chem, 2017)
≈ marks a conversion by molar mass, not a printed value. Calls of active or inactive are those of the source. The rule behind the calls is not given here.

Assays:
[1] = Drug level in blood of rat at 10 mg/kg, ip at 40 mins post dose; format: ADME, organism-based; details: read-out: Drug uptake
Rattus norvegicus = assay: Anxiolytic activity in ip dosed rat assessed as increase in water drinking time during punished period by Vogel punished drinking conflict test; format: functional; details: read-out: MED
Summary of the method: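 Rats were water-deprived 48 h. On test day, compound was given i.p. in 5% Tween/distilled water at 1, 3 or 10 mg/kg, n=8 per dose. A 30-s unpunished drinking period followed. Comparison to vehicle was by ANOVA with Duncan post-hoc, giving MED.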

[2] = Aqueous solubility of the compound in water; format: physicochemical
[3] = biological target: T1, Metabotropic glutamate receptor 5 (Homo sapiens, UniProt P41594); assay: Displacement of [3H]M-MPEP from mGluR5 (unknown origin) measured after 60 mins
Summary of the method: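 The [³H]M-MPEP competition used rat cortical membranes or human mGlu5a A18 cell membranes in Tris pH 7.6 buffer with MgCl₂ and CaCl₂, 60 min at 25°C. Curves were generally 7 concentrations in duplicate or triplicate. IC50 was converted to Ki by Cheng–Prusoff, with Kd from a Scatchard plot. Non-specific binding was defined with M-MPEP.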
Target sequence in this assay (P41594 whole entry): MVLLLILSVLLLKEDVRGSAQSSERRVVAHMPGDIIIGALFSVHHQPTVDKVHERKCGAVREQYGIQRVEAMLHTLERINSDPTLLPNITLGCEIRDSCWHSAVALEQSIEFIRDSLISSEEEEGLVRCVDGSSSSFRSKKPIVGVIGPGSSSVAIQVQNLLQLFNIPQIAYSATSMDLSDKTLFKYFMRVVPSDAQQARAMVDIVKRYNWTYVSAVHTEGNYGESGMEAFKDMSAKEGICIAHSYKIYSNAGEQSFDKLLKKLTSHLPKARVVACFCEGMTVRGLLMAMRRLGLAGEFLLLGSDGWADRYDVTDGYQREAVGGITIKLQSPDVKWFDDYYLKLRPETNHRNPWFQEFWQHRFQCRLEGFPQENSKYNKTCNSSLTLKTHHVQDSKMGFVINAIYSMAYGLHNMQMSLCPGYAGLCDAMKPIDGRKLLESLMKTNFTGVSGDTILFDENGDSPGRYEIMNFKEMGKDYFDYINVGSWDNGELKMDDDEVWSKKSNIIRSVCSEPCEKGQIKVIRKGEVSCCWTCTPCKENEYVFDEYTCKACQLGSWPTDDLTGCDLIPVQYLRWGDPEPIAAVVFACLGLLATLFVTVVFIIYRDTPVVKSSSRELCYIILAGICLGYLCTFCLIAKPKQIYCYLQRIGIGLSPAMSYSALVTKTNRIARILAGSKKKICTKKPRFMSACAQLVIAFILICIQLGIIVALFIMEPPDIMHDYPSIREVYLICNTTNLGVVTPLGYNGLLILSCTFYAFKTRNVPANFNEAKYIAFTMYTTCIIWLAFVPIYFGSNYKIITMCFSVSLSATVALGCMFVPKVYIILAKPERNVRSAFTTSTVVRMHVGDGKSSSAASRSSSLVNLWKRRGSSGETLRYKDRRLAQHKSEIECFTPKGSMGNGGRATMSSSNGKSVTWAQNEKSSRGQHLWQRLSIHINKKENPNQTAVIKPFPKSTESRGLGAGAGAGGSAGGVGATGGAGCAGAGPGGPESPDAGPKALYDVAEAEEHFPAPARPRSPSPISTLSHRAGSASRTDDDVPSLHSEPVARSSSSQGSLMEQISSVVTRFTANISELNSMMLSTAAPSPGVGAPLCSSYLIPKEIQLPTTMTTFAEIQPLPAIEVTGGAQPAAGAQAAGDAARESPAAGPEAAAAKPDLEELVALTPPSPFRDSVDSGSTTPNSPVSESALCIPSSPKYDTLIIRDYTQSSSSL

[4] = biological target: T1, Metabotropic glutamate receptor 5; assay: Displacement of [3H]M-MPEP from mGluR5 (unknown origin) at 1 uM measured after 60 mins relative to control
Summary of the method: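 Rat cerebrocortical membranes or membranes from A18 cells expressing human mGlu5a, incubated with [³H]M-MPEP and test compound at 1 µM in 50 mM Tris pH 7.6 with 2 mM MgCl₂ and 2 mM CaCl₂, 60 min at 25°C. Non-specific binding was taken with […]. Result is % displacement, run in duplicate or triplicate.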
Target sequence in this assay (P41594 21-1212 limits assumed): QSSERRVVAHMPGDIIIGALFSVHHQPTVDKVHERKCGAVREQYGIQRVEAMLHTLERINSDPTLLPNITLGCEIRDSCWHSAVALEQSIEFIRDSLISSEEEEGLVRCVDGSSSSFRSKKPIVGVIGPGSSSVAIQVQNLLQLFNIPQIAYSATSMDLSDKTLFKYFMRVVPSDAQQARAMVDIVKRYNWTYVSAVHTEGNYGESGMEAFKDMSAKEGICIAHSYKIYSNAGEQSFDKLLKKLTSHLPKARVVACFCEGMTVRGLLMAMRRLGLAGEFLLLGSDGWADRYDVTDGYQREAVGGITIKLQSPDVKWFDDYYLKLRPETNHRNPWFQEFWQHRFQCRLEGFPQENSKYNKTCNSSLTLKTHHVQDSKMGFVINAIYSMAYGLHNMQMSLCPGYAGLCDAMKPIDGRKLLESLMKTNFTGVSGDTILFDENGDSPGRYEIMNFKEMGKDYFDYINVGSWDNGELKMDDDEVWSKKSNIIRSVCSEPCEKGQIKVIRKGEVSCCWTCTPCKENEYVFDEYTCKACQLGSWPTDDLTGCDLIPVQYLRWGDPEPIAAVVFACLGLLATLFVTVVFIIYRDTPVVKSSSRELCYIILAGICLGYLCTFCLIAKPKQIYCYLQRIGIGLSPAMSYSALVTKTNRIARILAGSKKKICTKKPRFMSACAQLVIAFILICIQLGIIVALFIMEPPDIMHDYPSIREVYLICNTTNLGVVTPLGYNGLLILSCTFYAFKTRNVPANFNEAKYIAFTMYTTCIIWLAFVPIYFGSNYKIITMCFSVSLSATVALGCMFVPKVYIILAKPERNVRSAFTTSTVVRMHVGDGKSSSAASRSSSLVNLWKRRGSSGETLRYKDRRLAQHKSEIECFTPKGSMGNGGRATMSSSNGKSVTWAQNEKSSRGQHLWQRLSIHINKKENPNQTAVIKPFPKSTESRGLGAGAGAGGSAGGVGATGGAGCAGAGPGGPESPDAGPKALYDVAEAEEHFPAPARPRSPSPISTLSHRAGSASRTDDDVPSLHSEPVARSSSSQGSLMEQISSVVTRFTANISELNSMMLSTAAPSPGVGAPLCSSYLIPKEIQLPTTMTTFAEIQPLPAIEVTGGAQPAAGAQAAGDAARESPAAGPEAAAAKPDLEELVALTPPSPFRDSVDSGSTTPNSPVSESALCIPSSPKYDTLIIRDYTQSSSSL

[5] = biological target: Metabotropic glutamate receptor 1 (Homo sapiens) (UniProt Q13255); assay: Activity at mGluR1 (unknown origin)
Sequence of Metabotropic glutamate receptor 1 (Homo sapiens) (Q13255 19-1194 limits assumed): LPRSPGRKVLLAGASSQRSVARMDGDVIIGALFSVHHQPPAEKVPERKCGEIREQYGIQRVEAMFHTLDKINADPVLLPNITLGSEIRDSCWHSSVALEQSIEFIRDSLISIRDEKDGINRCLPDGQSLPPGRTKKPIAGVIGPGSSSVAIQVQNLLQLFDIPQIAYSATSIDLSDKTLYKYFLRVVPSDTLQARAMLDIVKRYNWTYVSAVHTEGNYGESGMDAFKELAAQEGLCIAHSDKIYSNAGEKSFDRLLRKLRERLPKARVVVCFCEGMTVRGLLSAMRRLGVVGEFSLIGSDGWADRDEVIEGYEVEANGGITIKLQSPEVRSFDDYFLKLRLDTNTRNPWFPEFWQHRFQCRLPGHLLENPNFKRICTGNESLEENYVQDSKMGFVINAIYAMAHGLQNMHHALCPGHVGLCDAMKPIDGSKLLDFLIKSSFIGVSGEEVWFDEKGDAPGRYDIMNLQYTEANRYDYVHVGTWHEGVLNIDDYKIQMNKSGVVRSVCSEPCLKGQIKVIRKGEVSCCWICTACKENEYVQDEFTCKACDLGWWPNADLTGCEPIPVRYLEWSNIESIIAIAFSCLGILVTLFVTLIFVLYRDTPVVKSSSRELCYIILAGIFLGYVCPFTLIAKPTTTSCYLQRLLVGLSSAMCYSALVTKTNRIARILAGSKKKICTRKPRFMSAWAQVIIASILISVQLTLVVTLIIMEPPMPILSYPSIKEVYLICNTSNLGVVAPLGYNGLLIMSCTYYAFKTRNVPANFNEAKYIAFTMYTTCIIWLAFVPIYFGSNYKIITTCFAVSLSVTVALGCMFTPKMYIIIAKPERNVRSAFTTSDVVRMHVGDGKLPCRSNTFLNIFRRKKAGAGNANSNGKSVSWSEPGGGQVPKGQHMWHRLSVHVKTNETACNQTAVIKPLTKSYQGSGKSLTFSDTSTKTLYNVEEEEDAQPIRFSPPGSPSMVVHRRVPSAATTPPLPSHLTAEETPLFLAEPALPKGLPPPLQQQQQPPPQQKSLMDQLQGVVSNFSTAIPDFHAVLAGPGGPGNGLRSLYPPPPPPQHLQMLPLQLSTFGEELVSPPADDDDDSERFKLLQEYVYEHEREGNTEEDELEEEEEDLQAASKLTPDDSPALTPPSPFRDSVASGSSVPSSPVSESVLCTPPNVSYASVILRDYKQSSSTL

inhibition [4] [%]	SMILES	other results
79.9	O=S(=O)(c1ccccc1)c1cnc2ccccc2c1N1CCCCCC1	Ki [3]: 310 nM
90	COc1ccc(S(=O)(=O)c2cnc3cc(F)ccc3c2N2CCC(C)CC2)cc1	
23	Cc1ccc(S(=O)(=O)c2cnc3ccc(Cl)cc3c2N2CCOCC2)cc1F	
3	COc1ccc2ncc(S(=O)(=O)c3cc(F)cc(F)c3)c(N3CCOCC3)c2c1	
73	Cc1ccc(S(=O)(=O)c2cnc3c(F)cccc3c2N2CCOCC2)cc1F	
69	Cc1ccc(S(=O)(=O)c2cnc3ccc(F)cc3c2N2CCOCC2)cc1Cl	
1.9	NS(=O)(=O)N1CCN(c2c(S(=O)(=O)c3cccc(F)c3)cnc3cc(F)ccc23)CC1	
58	Cc1cc(C)cc(S(=O)(=O)c2cnc3cc(F)ccc3c2N2CCOCC2)c1	
82	Cc1ccc2ncc(S(=O)(=O)c3ccc(Cl)c(Cl)c3)c(N3CCC(C)CC3)c2c1	
41	COc1ccc(S(=O)(=O)c2cnc3ccc(OC)cc3c2N2CCC(C)CC2)cc1	
26	COc1ccc(S(=O)(=O)c2cnc3ccc(C)cc3c2N2CCOCC2)cc1	
0	O=S(=O)(c1cccc(F)c1)c1cnc2ccc(F)cc2c1N1CCOCC1	
90	Cc1ccc(S(=O)(=O)c2cnc3cc(F)ccc3c2N2CCC(C)CC2)cc1C	
86	Cc1ccc(S(=O)(=O)c2cnc3cc(Cl)ccc3c2N2CCC(C)CC2)cc1C	
7.7	CN1CCN(c2c(S(=O)(=O)c3ccccc3)cnc3ccccc23)CC1	
13	CC1CCN(c2c(S(=O)(=O)c3ccccc3)cnc3c(F)cccc23)CC1	
9	COc1ccc2ncc(S(=O)(=O)c3ccc(OC)c(Cl)c3)c(N3CCOCC3)c2c1	
91	Cc1ccc2ncc(S(=O)(=O)c3ccc(C)c(Cl)c3)c(N3CCC(C)CC3)c2c1	
2	O=S(=O)(c1ccc(F)c(F)c1)c1cnc2ccc(Cl)cc2c1N1CCOCC1	

inhibition [4] [%]	SMILES	other results
74	Cc1ccc(S(=O)(=O)c2cnc3cc(F)ccc3c2N2CCOCC2)cc1C	
76.1	COCC1CCN(c2c(S(=O)(=O)c3ccc(F)cc3)cnc3cc(F)ccc23)CC1	
86	Cc1ccc2ncc(S(=O)(=O)c3ccccc3)c(N3CCOCC3)c2c1	
10	Cc1ccc2ncc(S(=O)(=O)c3cccc(F)c3)c(N3CCOCC3)c2c1	
81	Cc1ccc(S(=O)(=O)c2cnc3ccc(Cl)cc3c2N2CCC(C)CC2)cc1Cl	
57	O=S(=O)(c1ccc(F)c(F)c1)c1cnc2c(F)cccc2c1N1CCOCC1	
92	Cc1ccc(S(=O)(=O)c2cnc3ccc(F)cc3c2N2CCC(C)CC2)cc1C	
72	COc1cccc(S(=O)(=O)c2cnc3cc(F)ccc3c2N2CCOCC2)c1	
51	Cc1ccc(S(=O)(=O)c2cnc3cc(F)ccc3c2N2CCOCC2)cc1F	
76	CC1CCN(c2c(S(=O)(=O)c3cccc(F)c3)cnc3ccc(F)cc23)CC1	
89	Cc1ccc2ncc(S(=O)(=O)c3ccc(Cl)cc3)c(N3CCOCC3)c2c1	
-3	COc1ccc2ncc(S(=O)(=O)c3cccc(F)c3)c(N3CCOCC3)c2c1	
79	Cc1ccc2ncc(S(=O)(=O)c3ccc(Cl)cc3)c(N3CCC(C)CC3)c2c1	
90	COc1cccc(S(=O)(=O)c2cnc3ccc(F)cc3c2N2CCC(C)CC2)c1	
0	O=S(=O)(c1cccc(F)c1)c1cnc2ccc(Cl)cc2c1N1CCOCC1	
79	COc1ccc(S(=O)(=O)c2cnc3cc(Cl)ccc3c2N2CCC(C)CC2)cc1	
53	Cc1ccc(S(=O)(=O)c2cnc3ccc(Cl)cc3c2N2CCOCC2)cc1Cl	
82	CC1CCN(c2c(S(=O)(=O)c3ccc(F)c(F)c3)cnc3ccc(F)cc23)CC1	
94	CC1CCN(c2c(S(=O)(=O)c3ccc(F)c(F)c3)cnc3cc(F)ccc23)CC1	

Further lines, the molecule ahead of its results:

SMILES	inhibition [4] [%]	other results
N#Cc1cc(F)cc(S(=O)(=O)c2cnc3cc(Cl)ccc3c2N2CCC(CO)CC2)c1		concentration at 40 min [1]: 608 ng/mL; minimal effective dose (Rattus norvegicus): > 10 mg/kg; solubility [2]: 15 to 45 µM (≈ 6.9 to 20.7 µg/mL); Ki [3]: 24.1 nM
CC1CCN(c2c(S(=O)(=O)c3ccccc3)cnc3ccccc23)CC1	89.2	Ki [3]: 108 nM
CC1CCN(c2c(S(=O)(=O)c3cc(F)cc(F)c3)cnc3cc(Cl)ccc23)CC1	94	Ki [3]: 68.2 nM
Cc1ccc2ncc(S(=O)(=O)c3cccc(F)c3)c(N3CCC(C)CC3)c2c1	94	solubility [2]: < 3 µM
O=S(=O)(c1cccc(Cl)c1)c1cnc2cc(Cl)ccc2c1N1CCC(CO)CC1		concentration at 40 min [1]: 193 ng/mL; minimal effective dose (Rattus norvegicus): 10 mg/kg; solubility [2]: 15 to 45 µM (≈ 6.77 to 20.3 µg/mL); Ki [3]: 30.9 nM
CCN(CC)c1c(S(=O)(=O)c2ccc(C)cc2)cnc2ccccc12	78.3	Ki [3]: 201 nM
O=S(=O)(c1ccccc1)c1cnc2ccccc2c1N1CCCCC1	71.4	Ki [3]: 307 nM
O=S(=O)(c1ccc(F)c(Cl)c1)c1cnc2cc(Cl)ccc2c1N1CCOCC1	83	
Cc1ccc2ncc(S(=O)(=O)c3ccc(F)cc3)c(N3CCOCC3)c2c1	18	
Cc1ccc(S(=O)(=O)c2cnc3cc(Cl)ccc3c2N2CCOCC2)cc1Cl	87	
CC1CCN(c2c(S(=O)(=O)c3ccc(F)c(Cl)c3)cnc3cc(Cl)ccc23)CC1	94	
COc1ccc(S(=O)(=O)c2cnc3ccc(C)cc3c2N2CCC(C)CC2)cc1Cl	93	
CC1CCN(c2c(S(=O)(=O)c3ccc(Cl)cc3)cnc3ccc(Cl)cc23)CC1	92	Ki [3]: 435 nM
O=S(=O)(c1ccc(F)c(Cl)c1)c1cnc2ccc(Cl)cc2c1N1CCOCC1	39	
COc1cccc(S(=O)(=O)c2cnc3ccc(C)cc3c2N2CCC(C)CC2)c1	96	
CC1CCN(c2c(S(=O)(=O)c3cccc(C#N)c3)cnc3ccc(Cl)cc23)CC1	90	
CC1CCN(c2c(S(=O)(=O)c3cc(Cl)cc(Cl)c3)cnc3ccc(Cl)cc23)CC1	88	
CCN1CCN(c2c(S(=O)(=O)c3ccccc3)cnc3ccccc23)CC1	1.7	
COc1ccc2ncc(S(=O)(=O)c3ccc(C)cc3)c(N3CCC(C)CC3)c2c1	90	
Cc1ccc2ncc(S(=O)(=O)c3cc(F)cc(F)c3)c(N3CCC(C)CC3)c2c1	72	
O=S(=O)(c1ccc(Cl)c(Cl)c1)c1cnc2cc(Cl)ccc2c1N1CCOCC1	86	
Cc1ccc(S(=O)(=O)c2cnc3cc(F)ccc3c2N2CCC(C)CC2)cc1	88	
Cc1ccc2ncc(S(=O)(=O)c3ccc(C#N)cc3)c(N3CCOCC3)c2c1	48	

SMILES	inhibition [4] [%]	other results
CC1CCN(c2c(S(=O)(=O)c3ccc(Cl)c(Cl)c3)cnc3ccc(Cl)cc23)CC1	86	concentration at 40 min [1]: 55 ng/mL; minimal effective dose (Rattus norvegicus): > 30 mg/kg; solubility [2]: < 3 µM; Ki [3]: 103 nM
COc1cccc(S(=O)(=O)c2cnc3cc(Cl)ccc3c2N2CCC(C)CC2)c1	93	
N#Cc1ccc(S(=O)(=O)c2cnc3ccc(F)cc3c2N2CCOCC2)cc1	-3	
COc1ccc(S(=O)(=O)c2cnc3ccc(F)cc3c2N2CCOCC2)cc1Cl	26	
O=S(=O)(c1ccccc1)c1cnc2ccccc2c1N1CCCC1	7.1	
O=S(=O)(c1cc(F)cc(F)c1)c1cnc2cc(F)ccc2c1N1CCOCC1	47.8 to 48	
COc1cccc(S(=O)(=O)c2cnc3ccc(Cl)cc3c2N2CCC(C)CC2)c1	87	
O=S(=O)(c1ccccc1)c1cnc2ccc(F)cc2c1N1CCOCC1	81	
Cc1ccc(S(=O)(=O)c2cnc3ccccc3c2NCc2ccccc2)cc1	73.5	Ki [3]: 198 nM
COc1ccc2ncc(S(=O)(=O)c3ccc(C)c(F)c3)c(N3CCOCC3)c2c1	4	
CC1CCN(c2c(S(=O)(=O)c3cc(F)cc(F)c3)cnc3cc(F)ccc23)CC1	77 to 77.2	
O=S(=O)(c1cccc(F)c1)c1cnc2cc(F)ccc2c1N1CCOCC1	4 to 4.1	
O=S(=O)(c1cc(F)cc(F)c1)c1cnc2cc(F)ccc2c1N1CCSCC1	78.4	
CC1CCN(c2c(S(=O)(=O)c3ccc(F)c(Cl)c3)cnc3cc(F)ccc23)CC1	94	
CC1CCN(c2c(S(=O)(=O)c3ccc(Cl)c(Cl)c3)cnc3ccc(F)cc23)CC1	91	concentration at 40 min [1]: 46 ng/mL; minimal effective dose (Rattus norvegicus): 30 mg/kg; solubility [2]: < 3 µM; Ki [3]: 55.6 nM
CC1CCN(c2c(S(=O)(=O)c3ccccc3)cnc3ccc(Cl)cc23)CC1	59	
O=S(=O)(c1cc(Cl)cc(Cl)c1)c1cnc2cc(F)ccc2c1N1CCOCC1	74	
CC1CCN(c2c(S(=O)(=O)c3ccc(F)c(Cl)c3)cnc3ccc(F)cc23)CC1	95	
CC1CCN(c2c(S(=O)(=O)c3cc(Cl)cc(Cl)c3)cnc3c(F)cccc23)CC1	82	
Cc1cc(C)cc(S(=O)(=O)c2cnc3ccc(F)cc3c2N2CCC(C)CC2)c1	83	
COc1ccc2ncc(S(=O)(=O)c3cccc(Cl)c3)c(N3CCOCC3)c2c1	12	
COc1ccc(S(=O)(=O)c2cnc3c(F)cccc3c2N2CCC(C)CC2)cc1	67	
Cc1ccc(S(=O)(=O)c2cnc3ccccc3c2N2CCOCC2)cc1C		Activity [5]: inactive
